Laboratory results taken from ChEMBL document CHEMBL1255448, “The 6-aminoquinolone WC5 inhibits human cytomegalovirus replication at an early stage by interfering with the transactivating activity of viral immediate-early 2 protein” (Antimicrob Agents Chemother, 2010).
Active and inactive are the calls of the source. No cut-off for these calls is given here. *1 amine or outer side, *2 acyl side, *3 side chain or, on linkers, in order; H or OH if unused. Where a SMILES comes first, the peptide text is derived from it. Bridges are numbered along the chain shown (N, C = ends). Roman numbers before positions name the chains, in order. [ ]: non-standard residue; d: D form. Actinocin(9to1) = Cc1c2oc3c(C)ccc(C(=O)[*:1])c3nc-2c(C(=O)[*:2])c(N)c1=O; NMeV = CN[C@H](C(=O)O)C(C)C; Sar = CNCC(=O)O

How the values were obtained:
[1] = Selectivity index, ratio of CC50 for human HFF to EC50 for human cytomegalovirus AD169
Summary of the method: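 Selectivity index is CC50 from the HFF MTT assay divided by EC50 from the AD169 plaque reduction assay in HFF.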

[2] = tested on: Human betaherpesvirus 5; test: Antiviral activity against human cytomegalovirus AD169 infected in human HFF assessed as inhibition of plaque formation by plaque reduction assay; format: functional, organism-based; conditions: Human betaherpesvirus 5, AD169
Summary of the method: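 Plaque reduction against AD169 in HFF. EC50 is the concentration giving 50% inhibition of plaque formation, reported as mean ± SD of at least three independent experiments run in duplicate.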

[3] = Cytotoxicity against human HFF by MTT assay; format: cell-based; conditions: HFF cells
Summary of the method: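 Cytotoxicity in HFF was measured by MTT reduction. CC50 is the concentration causing 50% cytotoxicity, reported as mean ± SD of at least three independent experiments run in quadruplicate.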

[4] = tested on: Human betaherpesvirus 5; test: Antiviral activity against 0.1 MOI human cytomegalovirus AD169 infected in human HFF assessed as inhibition of late phase mRNA expression after 16 hrs by RT-PCR analysis; format: functional, organism-based
Summary of the method: (§1)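 HFF seeded at 6×10^5 per well, infected with AD169 at MOI 0.1 PFU/cell, then given 50 µM drug or 0.2% DMSO. ActD 5 µg/ml, CHX 75 µg/ml and FOS 750 µM served as IE, E and L transcription controls. Total RNA was taken at 16 and 48 h p.i.; 1 µg was reverse-transcribed with random hexamers and MuLV RT. PCR used UL122/UL123 (IE), UL54/UL84 (E) and UL55/UL75 (L) primers with a β-actin control, and products were read on ethidium bromide agarose gels.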

[5] = tested on: Human betaherpesvirus 5; test: Antiviral activity against 0.1 MOI human cytomegalovirus AD169 infected in human HFF assessed as inhibition of immediate early phase mRNA expression after 48 hrs by RT-PCR analysis; format: functional, organism-based; summary of the method: as §1
[6] = tested on: Human betaherpesvirus 5; test: Antiviral activity against 0.1 MOI human cytomegalovirus AD169 infected in human HFF assessed as inhibition of early phase mRNA expression after 16 hrs by RT-PCR analysis; format: functional, organism-based; summary of the method: as §1
[7] = tested on: Human betaherpesvirus 5; test: Antiviral activity against 0.1 MOI human cytomegalovirus AD169 infected in human HFF assessed as inhibition of immediate early phase mRNA expression after 16 hrs by RT-PCR analysis; format: functional, organism-based; summary of the method: as §1
[8] = tested on: Human betaherpesvirus 5; test: Antiviral activity against 0.1 MOI human cytomegalovirus AD169 infected in human HFF assessed as inhibition of early phase mRNA expression after 48 hrs by RT-PCR analysis; format: functional, organism-based; summary of the method: as §1
[9] = tested on: Human betaherpesvirus 5; test: Antiviral activity against 0.1 MOI human cytomegalovirus AD169 infected in human U373-MG cells expressing UL54-EGFP reporter assessed as inhibition of EGFP expression after 48 hrs of infection by confocal fluorescence microscopy; format: functional, organism-based; conditions: U-373MG ATCC
Summary of the method: (§2)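 Stable U373-MG reporter cells were seeded on coverslips at 3×10^5 per well and infected with AD169 at MOI 0.1 or 0.5. They were then treated with 50 µM drug, 5 µM fomivirsen (also given 1 h before and during infection) or 0.2% DMSO. At 48 h p.i. cells were fixed in 4% paraformaldehyde for 15 min, and EGFP-positive cells were counted by confocal microscopy at 20×.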

[10] = tested on: Human betaherpesvirus 5; test: Antiviral activity against 0.1 MOI human cytomegalovirus AD169 infected in human U373-MG cells expressing UL112/113-EGFP reporter assessed as inhibition of EGFP expression after 48 hrs of infection by confocal fluorescence microscopy; format: functional, organism-based; conditions: U-373MG ATCC; summary of the method: as §2
[11] = tested on: Human betaherpesvirus 5; test: Antiviral activity against 0.1 MOI human cytomegalovirus AD169 infected in human HFF assessed as inhibition of viral replication up to 72 hrs post infection; format: functional, organism-based
[12] = tested on: Human betaherpesvirus 5; test: Antiviral activity against 0.1 MOI human cytomegalovirus AD169 infected in human HFF assessed as virus yield reduction by yield reduction assay; format: functional, organism-based; conditions: Human betaherpesvirus 5, AD169
[13] = tested on: Human betaherpesvirus 5; test: Antiviral activity against 1 MOI human cytomegalovirus AD169 infected in human HFF assessed as virus yield reduction by yield reduction assay; format: functional, organism-based; conditions: Human betaherpesvirus 5, AD169
[14] = Inhibition of human cytomegalovirus DNA polymerase catalytic subunit UL54/UL44 assessed as incorporation of [3H]dTTP; set-up: species or system Human betaherpesvirus 5
Summary of the method: (§3)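 Filter-based assay with purified baculovirus-expressed UL54 catalytic subunit, alone or with UL44 accessory subunit. Incorporation of [3H]dTTP into poly(dA)-oligo(dT)12-18 template-primer was measured across serial compound dilutions, with FOS as control. Means ± standard deviations from four independent experiments.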

[15] = tested on: Human betaherpesvirus 5; test: Antiviral activity against 0.1 MOI human cytomegalovirus AD169 infected in human HFF assessed as inhibition of late phase UL55 protein expression after 72 hrs of infection by Western blot analysis; format: functional, organism-based
Summary of the method: (§4)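 HFF infected with HCMV AD169 at MOI 0.1 PFU/cell, treated with 50 µM compound or 0.2% DMSO. ActD 5 µg/ml, CHX 75 µg/ml and FOS 750 µM served as controls. Harvests at 24, 48 and 72 h p.i. were lysed in NP-40 buffer, then SDS-PAGE and PVDF blotting. Probes were anti-IE1/IE2 (p72/p86) MAb or anti-UL55, then HRP secondary and ECL. β-actin reprobe was the internal control.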

[16] = Inhibition of human cytomegalovirus DNA polymerase catalytic subunit UL54 assessed as incorporation of [3H]dTTP; set-up: species or system Human betaherpesvirus 5; summary of the method: as §3
[17] = tested on: Human betaherpesvirus 5; test: Antiviral activity against 0.1 MOI human cytomegalovirus AD169 infected in human HFF assessed as inhibition of early phase UL84 mRNA expression after 16 hrs by RT-PCR analysis
[18] = tested on: Human betaherpesvirus 5; test: Antiviral activity against 0.1 MOI human cytomegalovirus AD169 infected in human HFF assessed as inhibition of early phase UL54 mRNA expression after 16 hrs by RT-PCR analysis
[19] = tested on: Human betaherpesvirus 5; test: Antiviral activity against 0.1 MOI human cytomegalovirus AD169 infected in human HFF assessed as inhibition of immediate early phase P86 protein expression after 24 hrs by Western blot analysis; format: functional, organism-based; summary of the method: as §4
[20] = tested on: Human betaherpesvirus 5; test: Antiviral activity against 0.1 MOI human cytomegalovirus AD169 infected in human HFF assessed as inhibition of immediate early phase P72 protein expression after 24 hrs by Western blot analysis; format: functional, organism-based; summary of the method: as §4
[21] = tested on: Human betaherpesvirus 5; test: Antiviral activity against human cytomegalovirus AD169 in human HFF assessed as reduction of viral attachment to fibroblast after 2 hrs at 37 degC; format: functional, organism-based

| Molecule | Selectivity Index [1] | EC50 [2] | CC50 [3] | other results |
| --- | --- | --- | --- | --- |
| CCOC(=O)c1cn(C2CC2)c2cc(N3CCN(c4ccccn4)CC3)c(N)cc2c1=O | > 8 | > 50 µM | 409 µM | – |
| Cc1c2oc3c(C)ccc(C(=O)N[C@@H]4C(=O)N[C@H](C(C)C)C(=O)N5CCC[C@H]5C(=O)N(C)CC(=O)N(C)[C@@H](C(C)C)C(=O)O[C@@H]4C)c3nc-2c(C(=O)N[C@@H]2C(=O)N[C@H](C(C)C)C(=O)N3CCC[C@H]3C(=O)N(C)CC(=O)N(C)[C@@H](C(C)C)C(=O)O[C@@H]2C)c(N)c1=O (I: T[dV]P[Sar][NMeV] / II: T[dV]P[Sar][NMeV]; ester I:1-I:C, II:1-II:C; linker I:N-II:N via Actinocin(9to1)) | – | – | – | inhibition [4]: inactive; inhibition [5]: inactive; inhibition [6]: inactive; inhibition [7]: inactive; inhibition [8]: inactive |
| Nc1cc2c(=O)c(C(=O)O)cn(C3CC3)c2cc1N1CCN(c2nc3ccccc3s2)CC1 | 225 | 0.02 µM | – | – |
| CC(C)(C)n1cc(C(=O)O)c(=O)c2cc(N)c(N3CCN(c4nc5ccccc5s4)CC3)cc21 | 32 | 0.18 µM | 5.8 µM | – |
| CC(C)(C)n1cc(C(=O)O)c(=O)c2cc(N)c(N3CCN(c4ccccn4)CC3)cc21 | >=13 | 36.7 µM | ≥ 475 µM | – |
| O=C(O)c1cn(C2CC2)c2cc(N3CCN(c4ccccn4)CC3)ccc2c1=O | 70 | 5.6 µM | 390 µM | – |
| FOMIVIRSEN SODIUM | – | – | – | inhibition [9]: Active; inhibition [10]: Active |
| Nc1nc2c(ncn2COC(CO)CO)c(=O)[nH]1 [GANCICLOVIR] | 289 | 1.9 µM | – | Activity [11]: inactive; EC90 [12]: 1 µM; EC90 [13]: 0.8 µM |
| O=C(NCP(=O)(O)O)OCc1ccccc1 [(BENZYLOXYCARBONYLAMINO)METHYLPHOSPHONIC ACID] | – | – | – | IC50 [14]: 5.5 µM; inhibition [15]: Active; IC50 [16]: 3.1 µM |
| C[C@@H]1C[C@@H]([C@H](O)CC2CC(=O)NC(=O)C2)C(=O)[C@@H](C)C1 | – | – | – | inhibition [17]: Active; inhibition [18]: Active; inhibition [19]: Active; inhibition [20]: Active |
| Cn1cc(C(=O)O)c(=O)c2cc(N)c(N3CCN(c4ccccn4)CC3)cc21 | 77 | 0.7 µM | – | – |
| Cc1cn([C@H]2C[C@H](OP(O)(=S)OC[C@H]3O[C@@H](n4ccc(N)nc4=O)C[C@@H]3OP(O)(=S)OC[C@H]3O[C@@H](n4cnc5c(=O)[nH]c(N)nc54)C[C@@H]3OP(O)(=S)OC[C@H]3O[C@@H](n4cc(C)c(=O)[nH]c4=O)C[C@@H]3OP(O)(=S)OC[C@H]3O[C@@H](n4ccc(N)nc4=O)C[C@@H]3OP(O)(=S)OC[C@H]3O[C@@H](N4C(=O)C5N=CNC5N=C4N)C[C@@H]3OP(O)(=S)OC[C@H]3O[C@@H](n4cc(C)c(=O)[nH]c4=O)C[C@@H]3OP(O)(=S)OC[C@H]3O[C@@H](n4cc(C)c(=O)[nH]c4=O)C[C@@H]3OP(O)(=S)OC[C@H]3O[C@@H](n4cc(C)c(=O)[nH]c4=O)C[C@@H]3OP(O)(=S)OC[C@H]3O[C@@H](n4cc(C)c(=O)[nH]c4=O)C[C@@H]3OP(O)(=S)OC[C@H]3O[C@@H](N4C=NC5C(=O)NC(N)=NC54)C[C@@H]3OP(O)(=S)OC[C@H]3O[C@@H](n4cc(C)c(=O)[nH]c4=O)C[C@@H]3OP(O)(=S)OC[C@H]3O[C@@H](n4ccc(N)nc4=O)C[C@@H]3OP(O)(=S)OC[C@H]3O[C@@H](N4C=NC5C(=O)NC(N)=NC54)C[C@@H]3OP(O)(=S)OC[C@H]3O[C@@H](n4cc(C)c(=O)[nH]c4=O)C[C@@H]3OP(O)(=S)OC[C@H]3O[C@@H](n4cc(C)c(=O)[nH]c4=O)C[C@@H]3OP(O)(=S)OC[C@H]3O[C@@H](n4cc(C)c(=O)[nH]c4=O)C[C@@H]3OP(O)(=S)OC[C@H]3O[C@@H](n4cc(C)c(=O)[nH]c4=O)C[C@@H]3OP(O)(=S)OC[C@H]3O[C@@H](n4cnc5c(=O)[nH]c(N)nc54)C[C@@H]3OP(O)(=S)OC[C@H]3O[C@@H](n4cc(C)c(=O)[nH]c4=O)C[C@@H]3OP(O)(=S)OC[C@H]3O[C@@H](n4ccc(N)nc4=O)C[C@@H]3OP(O)(=S)OC[C@H]3O[C@@H](N4C=NC5C(=O)NC(N)=NC54)C[C@@H]3OP(O)(=S)OC[C@H]3O[C@@H](n4cc(C)c(=O)[nH]c4=O)C[C@@H]3OP(O)(=S)OC[C@H]3O[C@@H](n4cc(C)c(=O)[nH]c4=O)C[C@@H]3O)[C@@H](CO)O2)c(=O)[nH]c1=O (stereo partly specified) | – | – | – | Activity [21]: Active |
